One assay deals with T1, GABA transporter 3 (Mus musculus, UniProt P31649).
T1 sequence (P31649 whole entry): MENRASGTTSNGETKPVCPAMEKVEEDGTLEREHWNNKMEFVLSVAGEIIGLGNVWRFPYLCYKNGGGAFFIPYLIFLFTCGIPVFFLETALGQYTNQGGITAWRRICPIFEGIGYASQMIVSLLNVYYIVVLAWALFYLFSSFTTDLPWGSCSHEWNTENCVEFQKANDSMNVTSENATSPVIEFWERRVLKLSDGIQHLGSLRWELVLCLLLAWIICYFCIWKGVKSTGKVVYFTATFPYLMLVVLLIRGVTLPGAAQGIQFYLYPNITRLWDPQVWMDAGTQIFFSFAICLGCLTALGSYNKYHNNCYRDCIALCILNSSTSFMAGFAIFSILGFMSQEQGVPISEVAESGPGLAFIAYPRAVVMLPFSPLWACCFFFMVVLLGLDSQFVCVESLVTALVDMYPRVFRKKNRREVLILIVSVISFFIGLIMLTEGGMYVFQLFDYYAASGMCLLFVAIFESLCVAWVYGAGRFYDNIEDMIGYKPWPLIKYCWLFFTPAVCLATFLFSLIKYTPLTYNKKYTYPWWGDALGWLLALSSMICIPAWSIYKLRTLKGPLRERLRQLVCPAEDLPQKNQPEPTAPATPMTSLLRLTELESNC
The experiment in a line: Inhibition of [3H]GABA uptake at mouse GAT3 expressed in HEK cells. It is filed as cell-based, HEK293.

Assay [1] concerns the target Sodium- and chloride-dependent GABA transporter 1 (Mus musculus, UniProt P31648). As to the kind of experiment: Inhibition of [3H]GABA uptake at mouse GAT1 expressed in HEK cells. It is filed as cell-based, HEK293.
For the next assay, the target named is T2, GABA transporter 4 (Mus musculus, UniProt P31650).
T2 sequence (P31650 whole entry): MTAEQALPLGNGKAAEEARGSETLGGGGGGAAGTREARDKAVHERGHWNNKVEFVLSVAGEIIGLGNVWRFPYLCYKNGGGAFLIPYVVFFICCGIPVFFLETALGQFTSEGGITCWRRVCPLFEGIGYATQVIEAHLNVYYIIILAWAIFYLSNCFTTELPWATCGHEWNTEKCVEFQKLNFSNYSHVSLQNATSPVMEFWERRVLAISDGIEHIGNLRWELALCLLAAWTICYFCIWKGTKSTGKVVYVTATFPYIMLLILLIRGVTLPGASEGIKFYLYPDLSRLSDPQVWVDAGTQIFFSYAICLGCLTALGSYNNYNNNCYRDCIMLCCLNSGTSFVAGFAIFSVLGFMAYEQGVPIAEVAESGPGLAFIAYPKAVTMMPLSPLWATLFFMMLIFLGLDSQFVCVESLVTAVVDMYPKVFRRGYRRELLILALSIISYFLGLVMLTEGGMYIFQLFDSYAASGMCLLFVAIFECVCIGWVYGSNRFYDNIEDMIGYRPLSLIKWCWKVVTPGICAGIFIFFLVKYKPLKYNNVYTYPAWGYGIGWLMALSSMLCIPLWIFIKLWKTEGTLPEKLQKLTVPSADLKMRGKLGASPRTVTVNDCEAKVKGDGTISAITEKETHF
As to the kind of experiment: Inhibition of [3H]GABA uptake at mouse GAT4 expressed in HEK cells. It is filed as cell-based, HEK293.

In another assay the target is T3, GABA transporter 2 (Mus musculus, UniProt P31651).
T3 sequence (P31651 whole entry): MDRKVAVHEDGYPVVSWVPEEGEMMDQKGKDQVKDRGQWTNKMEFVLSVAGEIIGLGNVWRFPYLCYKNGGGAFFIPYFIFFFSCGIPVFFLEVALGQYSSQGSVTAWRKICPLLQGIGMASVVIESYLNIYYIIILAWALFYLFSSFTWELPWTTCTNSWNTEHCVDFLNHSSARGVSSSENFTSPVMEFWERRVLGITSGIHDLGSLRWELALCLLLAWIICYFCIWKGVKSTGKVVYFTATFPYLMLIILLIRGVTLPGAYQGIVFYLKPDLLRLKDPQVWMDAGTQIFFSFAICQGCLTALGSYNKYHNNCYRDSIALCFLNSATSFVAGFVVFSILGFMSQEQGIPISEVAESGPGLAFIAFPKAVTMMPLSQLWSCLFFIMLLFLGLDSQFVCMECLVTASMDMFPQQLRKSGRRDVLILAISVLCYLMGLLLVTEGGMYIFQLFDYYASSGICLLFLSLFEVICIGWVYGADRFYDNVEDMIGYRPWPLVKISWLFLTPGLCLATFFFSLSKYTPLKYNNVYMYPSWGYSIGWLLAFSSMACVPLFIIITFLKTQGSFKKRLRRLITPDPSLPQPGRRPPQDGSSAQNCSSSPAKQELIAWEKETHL
The experiment in a line: Inhibition of [3H]GABA uptake at mouse GAT2 expressed in HEK cells. It is filed as cell-based, HEK293. Summed up: (§1)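 Stable mGAT2-HEK cells were trypsinized, PBS-washed, and suspended in Krebs-Tris pH 7.2 at about 200,000 cells/well. Cells were preincubated 25 min at 37 °C with compound (1% DMSO), then exposed to 20 nM [³H]GABA plus 20 nM unlabeled GABA for 10 min.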

The target of assay [2] is T4, GABA transporter 2 (Mus musculus) (UniProt P31651).
T4 sequence (whole entry): T3 sequence (P31651 whole entry)
As to the kind of experiment: Inhibition of [3H]GABA uptake at mouse GAT2 expressed in HEK cells assessed as remaining [3H]GABA uptake at 100 uM relative to control. The assay is classed as cell-based. The following applies: HEK293. Summed up:
as §1

Assay [3] has as its target Sodium- and chloride-dependent GABA transporter 1 (Mus musculus) (UniProt P31648). As to the kind of experiment: Inhibition of [3H]GABA uptake at mouse GAT1 expressed in HEK cells assessed as remaining [3H]GABA uptake at 100 uM relative to control. The following applies: HEK293. It is filed as cell-based. Summed up: (§2)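 Stably transfected HEK cells were trypsinized, washed in PBS, and resuspended in Krebs-Tris buffer pH 7.2 at about 100,000 cells/well. They were pre-equilibrated 25 min at 37 °C with compound in 1% DMSO, then given 8 nM [³H]GABA plus 32 nM unlabeled GABA for 4 min.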

For assay [4], the target named is T5, GABA transporter 3 (Mus musculus) (UniProt P31649).
T5 sequence (whole entry): T1 sequence (P31649 whole entry)
As to the kind of experiment: Inhibition of [3H]GABA uptake at mouse GAT3 expressed in HEK cells assessed as remaining [3H]GABA uptake at 100 uM relative to control. It is filed as cell-based. The conditions noted are these: HEK293. In short, it runs like this: as §2

Assay [5] addresses T6, GABA transporter 4 (Mus musculus) (UniProt P31650).
T6 sequence (whole entry): T2 sequence (P31650 whole entry)
As to the kind of experiment: Inhibition of [3H]GABA uptake at mouse GAT4 expressed in HEK cells assessed as remaining [3H]GABA uptake at 100 uM relative to control. The assay is classed as cell-based. The following applies: HEK293. In short, it runs like this:
as §2

As to `Oc1cccc(CNCCC(c2ccccc2)c2ccccc2)c1`, the IC50 at GABA transporter 3 (read-out: pIC50 (converted)) was 38 µM; in assay [1], 87.1 µM; on GABA transporter 4 it was 50.1 µM; against GABA transporter 2, 47.9 µM.
As for `Oc1c(F)cc(CNCCC=C(c2ccccc2)c2ccccc2)cc1F`, the Activity in assay [2] stood at 82%; in assay [3], 70%; in assay [4], 66%; in assay [5] it was 76%.
On to `COc1ccc(C(OCCNCc2ccc(OC)c(O)c2)(c2ccc(OC)cc2)c2ccc(OC)cc2)cc1`, for which the IC50 was 8.91 µM at GABA transporter 3 (read-out: pIC50 (converted)), 25.7 µM in assay [1], 14.5 µM on GABA transporter 4 and 20.9 µM against GABA transporter 2.
Turning to `O=C(O)C1CCCN(CCC=C(c2ccccc2)c2ccccc2)C1` (configuration not stated), the IC50 at GABA transporter 3 (read-out: pIC50 (converted)) is 195 µM; in assay [1], 0.692 µM; at GABA transporter 4 it was 275 µM; on GABA transporter 2, 372 µM.
For `Cc1ccsc1C(=CCCN1CCC[C@@H](C(=O)O)C1)c1sccc1C` [TIAGABINE], the figures for the Activity in assay [2], in assay [4] and in assay [5] were 52%, 64% and 73%, respectively. In addition, in assay [1], the IC50 was 0.132 µM.
As for `CCCCCCCCCCCCNCc1ccccc1O`, the IC50 was 18.6 µM on GABA transporter 3 (read-out: pIC50 (converted)), 58.9 µM in assay [1], 63.1 µM on GABA transporter 4 and 28.8 µM against GABA transporter 2.
`COc1ccc(C(OCCNCc2cc(F)c(O)c(F)c2)(c2ccc(OC)cc2)c2ccc(OC)cc2)cc1`: the Activity turned out to be 64% in assay [2], 59% in assay [3], 51% in assay [4] and 67% in assay [5].
Consider `COc1ccc(C(OCCNCc2cccc(O)c2)(c2ccc(OC)cc2)c2ccc(OC)cc2)cc1`, for which the IC50 is 9.55 µM on GABA transporter 3 (read-out: pIC50 (converted)), 43.7 µM in assay [1], 7.76 µM against GABA transporter 4 and 12.9 µM at GABA transporter 2.
As to `COc1ccc(C(OCCN2CCC[C@H](C(=O)O)C2)(c2ccc(OC)cc2)c2ccc(OC)cc2)cc1`, the Activity in assay [2] was 56%.
Regarding `COc1ccc(C(OCCNCc2ccc(F)c(O)c2F)(c2ccc(OC)cc2)c2ccc(OC)cc2)cc1`, the Activity is 54% in assay [2] and 82% in assay [5]. The IC50 was 10.2 µM at GABA transporter 3 (read-out: IC50) and 85.1 µM in assay [1].
Consider `Oc1cccc(CNCCC=C(c2ccccc2)c2ccccc2)c1`, for which the IC50 is 7.94 µM on GABA transporter 3 (read-out: pIC50 (converted)), 28.8 µM in assay [1], 20.9 µM against GABA transporter 4 and 17.8 µM at GABA transporter 2.
For the compound `Oc1ccccc1CNCCC=C(c1ccccc1)c1ccccc1`, the IC50 on GABA transporter 3 (read-out: pIC50 (converted)) is 7.76 µM; in assay [1], 33.1 µM; against GABA transporter 4, 14.8 µM; at GABA transporter 2 it was 14.5 µM.
Regarding `O=C(O)C1=CCCN(CCON=C(c2ccccc2)c2ccccc2)C1`, the IC50 at GABA transporter 3 (read-out: pIC50 (converted)) is 240 µM; in assay [1] it was 0.148 µM; against GABA transporter 4 it was 851 µM; against GABA transporter 2, 631 µM.
Take `CCCCCCCCCCCCNCc1cccc(O)c1`: the IC50 on GABA transporter 3 (read-out: pIC50 (converted)) is 5.62 µM; in assay [1] it was 20.9 µM; against GABA transporter 4 it was 25.1 µM; on GABA transporter 2, 15.1 µM.
Take `Oc1ccccc1CNCCC(c1ccccc1)c1ccccc1`: the IC50 at GABA transporter 3 (read-out: pIC50 (converted)) is 24.5 µM; in assay [1], 52.5 µM; against GABA transporter 4 it was 25.1 µM; against GABA transporter 2, 18.2 µM.
Taken in the same sequence, the figures for `COc1ccc(CNCCC=C(c2ccccc2)c2ccccc2)cc1O` were 12 µM, 18.6 µM, 22.9 µM and 19.5 µM.
On to `CCCCCCCCCCCCNCc1ccc(OC)c(O)c1`, for which the IC50 on GABA transporter 3 (read-out: pIC50 (converted)) was 2.69 µM; in assay [1] it was 12.3 µM; against GABA transporter 4, 8.71 µM; against GABA transporter 2 it was 12.6 µM.
With `COc1ccc(C(OCCNCc2ccccc2O)(c2ccc(OC)cc2)c2ccc(OC)cc2)cc1`, the IC50 was 8.32 µM on GABA transporter 3 (read-out: pIC50 (converted)), 26.9 µM in assay [1], 16.2 µM on GABA transporter 4 and 11.7 µM against GABA transporter 2.
With `O=C(O)C1=CCCNC1` [GUVACINE], the IC50 at GABA transporter 3 (read-out: pIC50 (converted)) is 25.7 µM; in assay [1], 13.5 µM; at GABA transporter 4, 25.7 µM; against GABA transporter 2 it was 490 µM.
As to `COc1ccc(C(OCCNCc2c(F)cc(F)c(O)c2F)(c2ccc(OC)cc2)c2ccc(OC)cc2)cc1`, the Activity came to 89% in assay [2], 87% in assay [3], 56% in assay [4] and 64% in assay [5].

Values taken from ChEMBL document CHEMBL1140995, “Synthesis and biological evaluation of aminomethylphenol derivatives as inhibitors of the murine GABA transporters mGAT1-mGAT4” (Eur J Med Chem, 2008).
